Test results as given in ChEMBL document CHEMBL1124865, “Synthesis and biological evaluation of a series of parenteral 3'-quaternary ammonium cephalosporins” (J Med Chem, 1990).
Values after ≈ are worked out from the molar mass of the structure shown.

Legend:
Canis familiaris [1] = experiment: Percent of dose in dogs urine at the dose of 60 mg/kg.; format: functional, Canis lupus familiaris
Summary of the method: (§1)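 Overnight-fasted female mongrel dogs with a Foley bladder catheter; bolus into the cephalic vein. Plasma and urine collected before dosing and over 24 h after. Antibacterial activity measured by microbiological assay.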

Staphylococcus aureus [2] = experiment: In vivo efficacy against Staphylococcus aureus infected mice treated at 1 hr and 5 hr post infection; format: functional; conditions: Staphylococcus aureus; read-out: ED50
Pseudomonas aeruginosa [3] = experiment: In vivo efficacy against Pseudomonas aeruginosa infected mice treated at 1 hr and 5 hr post infection; format: functional; conditions: Pseudomonas aeruginosa; read-out: ED50
Pseudomonas aeruginosa [4] = experiment: Antibacterial activity against Pseudomonas aeruginosa X528; format: functional; conditions: Pseudomonas aeruginosa; read-out: MIC
Pseudomonas aeruginosa [5] = experiment: In vivo efficacy against Pseudomonas aeruginosa infections in mice; format: functional; conditions: Pseudomonas aeruginosa; read-out: MIC
Enterobacter cloacae [6] = experiment: Antibacterial activity against Enterobacter cloacae EB5; format: functional; conditions: Enterobacter cloacae; read-out: MIC
Escherichia coli [7] = experiment: Antibacterial activity against Escherichia coli EC14; format: functional; conditions: Escherichia coli; read-out: MIC
Escherichia coli [8] = experiment: In vivo efficacy against Escherichia coli infections in mice; format: functional; conditions: Escherichia coli; read-out: MIC
Cavia porcellus [9] = species: Cavia porcellus; experiment: In vitro relative anticholinergic potential in isolated guinea pig trachea; format: functional
Summary of the method: (§2)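 Guinea pig trachea in Krebs' solution at 37.5 °C, 95% O2/5% CO2, pH 7.4, 2 g resting tension. Cumulative carbachol log dose-response curve (3-fold steps) run before and 30 min after adding antagonist at 1 mM. […] Tukey test on log2 dose ratios.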

Streptococcus pneumoniae = experiment: Antibacterial activity against Streptococcus pneumoniae; format: functional; conditions: Streptococcus pneumoniae; read-out: MIC
Staphylococcus aureus [10] = experiment: In vivo efficacy against Staphylococcus aureus infections in mice; format: functional; conditions: Staphylococcus aureus; read-out: MIC
Staphylococcus aureus [11] = experiment: Antibacterial activity against penicillin G resistance Staphylococcus aureus; format: functional; conditions: Staphylococcus aureus; read-out: MIC
Enterococcus faecium = experiment: Antibacterial activity against Enterococcus faecium; format: functional; conditions: Enterococcus faecium; read-out: MIC
[12] = Terminal half life in dogs at the dose of 60 mg/kg.; format: ADME, organism-based, Canis lupus familiaris; design: dose 60 mg/kg; conditions: dog, in vivo; summary of the method: as §1
Pseudomonas aeruginosa [13] = experiment: Antibacterial activity against Pseudomonas aeruginosa PS18; format: functional; conditions: Pseudomonas aeruginosa; read-out: MIC
Serratia marcescens = experiment: Antibacterial activity against Serratia marcescens SE3; format: functional; conditions: Serratia marcescens; read-out: MIC
Streptococcus pyogenes [14] = experiment: Antibacterial activity against Streptococcus pyogenes; format: functional; conditions: Streptococcus pyogenes; read-out: MIC
Staphylococcus aureus [15] = experiment: Antibacterial activity against penicillin G susceptible Staphylococcus aureus; format: functional; conditions: Staphylococcus aureus; read-out: MIC
Klebsiella pneumoniae [16] = experiment: Antibacterial activity against Klebsiella pneumoniae X26; format: functional; conditions: Klebsiella pneumoniae; read-out: MIC
Klebsiella pneumoniae [17] = experiment: microbe, parasite or virus in culture; format: functional; conditions: Klebsiella pneumoniae; read-out: MIC
Escherichia coli [18] = experiment: In vivo efficacy against Escherichia coli infected mice treated at 1 hr and 5 hr post infection; format: functional; conditions: Escherichia coli; read-out: ED50
Enterobacter cloacae [19] = experiment: Antibacterial activity against Enterobacter cloacae 265A; format: functional; conditions: Enterobacter cloacae; read-out: MIC
[20] = In vitro dose required for anticholinergic activity in isolated guinea pig trachea; format: functional
Escherichia coli [21] = experiment: Antibacterial activity against Escherichia coli TEM; format: functional; conditions: Escherichia coli; read-out: MIC
Cavia porcellus [22] = species: Cavia porcellus; experiment: In vitro relative anticholinergic activity in isolated guinea pig trachea; format: functional; conditions: read-out: pA2 (converted); summary of the method: as §2
[23] = Terminal half life in Rhesus monkeys at the dose of 30 mg/kg.; format: ADME, organism-based, Macaca mulatta; design: dose 30 mg/kg; conditions: rhesus monkey, in vivo
Summary of the method: (§3)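 Male rhesus monkeys dosed intravenously at 30 mg/kg. Plasma sampled from 0.08–0.1 h up to 6–8 h; urine collected over 0–6/8 and 6/8–24 h. Samples measured by microbiological assay.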

Monkey = experiment: Percent of dose in Rhesus monkeys urine at the dose of 30 mg/kg.; format: functional, Cercopithecidae; summary of the method: as §3
Canis familiaris [24] = experiment: Percent of dose in dogs urine at the dose of 15 mg/kg.; format: functional, Canis lupus familiaris; summary of the method: as §1
Canis familiaris [25] = experiment: Percent of dose in dogs urine at the dose of 30 mg/kg.; format: functional, Canis lupus familiaris; summary of the method: as §1
Staphylococcus aureus [26] = experiment: In vitro relative hydrolysis rate against Staphylococcus aureus; format: functional
Summary of the method: (§4)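 Spectrophotometric hydrolysis at 265 nm, substrate exposed to partially purified cell-free β-lactamase preparations; rate expressed as percentage of the cephaloridine rate.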

[27] = Terminal half life in dogs at the dose of 30 mg/kg.; format: ADME, organism-based, Canis lupus familiaris; design: dose 30 mg/kg; conditions: dog, in vivo; summary of the method: as §1
Enterobacter cloacae [28] = experiment: In vitro relative hydrolysis rate against Enterobacter Ia; format: functional; summary of the method: as §4
Klebsiella pneumoniae [29] = experiment: In vitro relative hydrolysis rate against Klebsiella IV; format: functional; summary of the method: as §4
Escherichia coli [30] = experiment: In vitro relative hydrolysis rate against Escherichia coli IIIa; format: functional; summary of the method: as §4
[31] = Terminal half life in dogs at the dose of 15 mg/kg.; format: ADME, organism-based, Canis lupus familiaris; design: dose 15 mg/kg; conditions: dog, in vivo; summary of the method: as §1
Pseudomonas aeruginosa [32] = experiment: In vitro relative hydrolysis rate against Pseudomonas Id; format: functional; summary of the method: as §4
Streptococcus pyogenes [33] = experiment: Antibacterial activity against Streptococcus pyogenes

SMILES	ED50 (Staphylococcus aureus [2]) [mg/kg]	ED50 (Pseudomonas aeruginosa [3]) [mg/kg]	MIC (Pseudomonas aeruginosa [4]) [µg/mL]	MIC (Pseudomonas aeruginosa [5]) [µg/mL]	MIC (Enterobacter cloacae [6]) [µg/mL]	MIC (Escherichia coli [7]) [µg/mL]	MIC (Escherichia coli [8]) [µg/mL]	RAP (Cavia porcellus [9])	MIC (Streptococcus pneumoniae) [µg/mL]	MIC (Staphylococcus aureus [11]) [µg/mL]	MIC (Enterococcus faecium) [µg/mL]	MIC (Pseudomonas aeruginosa [13]) [µg/mL]	MIC (Serratia marcescens) [µg/mL]	MIC (Streptococcus pyogenes [14]) [µg/mL]	MIC (Staphylococcus aureus [15]) [µg/mL]	MIC (Klebsiella pneumoniae [16]) [µg/mL]	MIC (Klebsiella pneumoniae [17]) [µg/mL]	MIC (Enterobacter cloacae [19]) [µg/mL]	Dose ratio [20]	MIC (Escherichia coli [21]) [µg/mL]	other results
CO/N=C(\C(=O)N[C@@H]1C(=O)N2C(C(=O)[O-])=C(C[n+]3ccccc3)CS[C@H]12)c1csc(N)n1	0.8	14.4	2 (≈ 4.21 µM)	16 (≈ 33.7 µM)	0.06 (≈ 0.126 µM)	0.03 (≈ 0.0632 µM)	0.06 (≈ 0.126 µM)	9	0.03 (≈ 0.0632 µM)	2 (≈ 4.21 µM)	> 128	4 (≈ 8.43 µM)	0.25 (≈ 0.527 µM)	0.03 (≈ 0.0632 µM)	1 (≈ 2.11 µM)	0.03 (≈ 0.0632 µM)	4 (≈ 8.43 µM)	2 (≈ 4.21 µM)	3.04	0.03 (≈ 0.0632 µM)	Percent of dose recovered in urine (Canis familiaris [1]): 94%; MIC (Staphylococcus aureus [10]): 1 µg/mL (≈ 2.11 µM); half-life [12]: 1.67 h; ED50 (Escherichia coli [18]): 0.07 mg/kg; Kb (Cavia porcellus [22]): 490 µM
CO/N=C(\C(=O)N[C@@H]1C(=O)N2C(C(=O)[O-])=C(C[n+]3cccc4c3CCC4)CS[C@H]12)c1csc(N)n1 [CEFPIROME]	–	–	2 (≈ 3.89 µM)	–	0.06 (≈ 0.117 µM)	0.015 (≈ 0.0291 µM)	–	4	0.015 (≈ 0.0291 µM)	1 (≈ 1.94 µM)	8 (≈ 15.5 µM)	8 (≈ 15.5 µM)	0.125 (≈ 0.243 µM)	0.008 (≈ 0.0155 µM)	1 (≈ 1.94 µM)	0.015 (≈ 0.0291 µM)	4 (≈ 7.77 µM)	0.5 (≈ 0.972 µM)	1.76	0.03 (≈ 0.0583 µM)	half-life [23]: 1.13 h; Dose (Monkey): 61%
CO/N=C(\C(=O)N[C@@H]1C(=O)N2C(C(=O)[O-])=C(C[n+]3ccc4sccc4c3)CS[C@H]12)c1csc(N)n1	0.4	6.3	2 (≈ 3.77 µM)	2 (≈ 3.77 µM)	0.06 (≈ 0.113 µM)	0.015 (≈ 0.0283 µM)	< 0.008	100	0.015 (≈ 0.0283 µM)	2 (≈ 3.77 µM)	> 128	4 (≈ 7.54 µM)	0.125 (≈ 0.236 µM)	< 0.008	1 (≈ 1.88 µM)	0.015 (≈ 0.0283 µM)	2 (≈ 3.77 µM)	4 (≈ 7.54 µM)	23.67	0.03 (≈ 0.0565 µM)	Dose (Canis familiaris [24]): 55%; Dose (Canis familiaris [25]): 58%; Hydrolysis rate (Staphylococcus aureus [26]): 7.8; MIC (Staphylococcus aureus [10]): 1 µg/mL (≈ 1.88 µM); half-life [27]: 1.5 h; Hydrolysis rate (Enterobacter cloacae [28]): 0.6; Hydrolysis rate (Klebsiella pneumoniae [29]): 3.4; ED50 (Escherichia coli [18]): 0.02 mg/kg; Hydrolysis rate (Escherichia coli [30]): 0.3; half-life [31]: 1.75 h; Kb (Cavia porcellus [22]): 43.7 µM; Hydrolysis rate (Pseudomonas aeruginosa [32]): 0.3
CO/N=C(\C(=O)N[C@@H]1C(=O)N2C(C(=O)[O-])=C(C[n+]3cccc4ncccc43)CS[C@H]12)c1csc(N)n1	–	–	4 (≈ 7.61 µM)	–	0.25 (≈ 0.476 µM)	0.06 (≈ 0.114 µM)	–	–	0.06 (≈ 0.114 µM)	4 (≈ 7.61 µM)	> 128	8 (≈ 15.2 µM)	0.5 (≈ 0.951 µM)	–	2 (≈ 3.81 µM)	0.06 (≈ 0.114 µM)	4 (≈ 7.61 µM)	8 (≈ 15.2 µM)	–	0.125 (≈ 0.238 µM)	MIC (Streptococcus pyogenes [33]): 0.03 µg/mL (≈ 0.0571 µM)
